Legend:
[1] = target: Fibroblast growth factor receptor 2 (Homo sapiens, UniProt P21802); assay: Inhibition of His-tagged cytoplasmic recombinant human FGFR2 (403 to 822 residues) expressed in baculovirus expression system using Tyr 4 peptide as substrate incubated for 1 hr by FRET-based Z'-Lyte assay
[2] = target: Fibroblast growth factor receptor 3 (Homo sapiens, UniProt P22607); assay: Inhibition of His-tagged cytoplasmic recombinant human FGFR3 (399 to 806 residues) expressed in baculovirus expression system using Tyr 4 peptide as substrate incubated for 1 hr by FRET-based Z'-Lyte assay
Chain of Fibroblast growth factor receptor 3 (P22607 whole entry, the tested form may be a part): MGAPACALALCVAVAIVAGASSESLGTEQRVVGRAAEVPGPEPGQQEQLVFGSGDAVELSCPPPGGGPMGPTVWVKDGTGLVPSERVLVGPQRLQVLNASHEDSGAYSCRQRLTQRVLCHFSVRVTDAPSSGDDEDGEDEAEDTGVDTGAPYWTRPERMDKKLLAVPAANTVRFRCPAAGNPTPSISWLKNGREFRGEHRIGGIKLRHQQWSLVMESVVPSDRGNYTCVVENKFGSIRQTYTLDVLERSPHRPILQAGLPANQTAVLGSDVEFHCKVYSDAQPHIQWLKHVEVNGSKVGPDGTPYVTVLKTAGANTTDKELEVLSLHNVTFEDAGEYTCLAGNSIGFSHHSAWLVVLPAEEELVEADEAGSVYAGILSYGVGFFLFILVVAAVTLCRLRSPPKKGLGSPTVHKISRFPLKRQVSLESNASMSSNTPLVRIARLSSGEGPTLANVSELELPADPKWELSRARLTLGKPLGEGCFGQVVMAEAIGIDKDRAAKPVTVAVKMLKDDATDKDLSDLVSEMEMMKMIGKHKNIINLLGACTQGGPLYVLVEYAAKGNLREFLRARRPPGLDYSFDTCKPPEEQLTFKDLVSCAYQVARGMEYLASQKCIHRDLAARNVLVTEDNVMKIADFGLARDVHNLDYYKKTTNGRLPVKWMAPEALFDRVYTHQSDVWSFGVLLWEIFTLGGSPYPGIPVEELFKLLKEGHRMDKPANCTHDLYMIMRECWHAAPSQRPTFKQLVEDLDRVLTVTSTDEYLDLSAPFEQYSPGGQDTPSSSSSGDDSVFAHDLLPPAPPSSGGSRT

MDA-MB-453 [3] = assay: Antiproliferative activity against human MDA-MB-453 cells harboring FGFR4 Y367C mutant after 72 hrs by CCK8 assay; details: MDA-MB-453, 72 h
MDA-MB-231 = assay: Antiproliferative activity against human MDA-MB-231 cells expressing low levels of FGFR4 after 72 hrs by CCK8 assay; details: MDA-MB-231, 72 h
MCF7 = assay: Antiproliferative activity against human MCF7 cells expressing low levels of FGFR4 after 72 hrs by CCK8 assay; details: MCF7, 72 h
[4] = target: T1, Fibroblast growth factor receptor 4 (Homo sapiens, UniProt P22455); assay: Inhibition of His-tagged cytoplasmic recombinant human FGFR4 ([…] residues) expressed in baculovirus expression system using Tyr 4 peptide as substrate incubated for 1 hr by FRET-based Z'-Lyte assay
Target sequence in this assay (P22455 whole entry, the tested form may be a part): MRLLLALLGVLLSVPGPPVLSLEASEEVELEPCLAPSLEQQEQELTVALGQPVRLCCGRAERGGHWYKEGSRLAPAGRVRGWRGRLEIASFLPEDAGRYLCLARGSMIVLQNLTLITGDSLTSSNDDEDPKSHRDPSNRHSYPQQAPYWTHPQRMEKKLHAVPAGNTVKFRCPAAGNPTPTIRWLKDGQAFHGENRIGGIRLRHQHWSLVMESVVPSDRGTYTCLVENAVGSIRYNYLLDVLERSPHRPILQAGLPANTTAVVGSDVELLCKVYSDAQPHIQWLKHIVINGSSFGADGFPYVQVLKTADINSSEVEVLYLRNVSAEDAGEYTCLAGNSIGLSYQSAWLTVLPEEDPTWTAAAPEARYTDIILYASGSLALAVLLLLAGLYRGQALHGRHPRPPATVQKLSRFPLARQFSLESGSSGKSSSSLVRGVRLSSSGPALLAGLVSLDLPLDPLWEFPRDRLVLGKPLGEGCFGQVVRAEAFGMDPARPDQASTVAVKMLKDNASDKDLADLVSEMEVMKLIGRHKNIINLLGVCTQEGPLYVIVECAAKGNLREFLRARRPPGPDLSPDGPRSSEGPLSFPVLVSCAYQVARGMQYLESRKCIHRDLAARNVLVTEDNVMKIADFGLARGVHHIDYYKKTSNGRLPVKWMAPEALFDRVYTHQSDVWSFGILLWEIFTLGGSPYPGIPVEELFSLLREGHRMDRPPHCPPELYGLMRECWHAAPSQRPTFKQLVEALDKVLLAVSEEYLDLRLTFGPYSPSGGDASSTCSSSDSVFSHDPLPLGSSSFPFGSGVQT

[5] = target: Fibroblast growth factor receptor 1 (Homo sapiens, UniProt P11362); assay: Inhibition of His-tagged cytoplasmic recombinant human FGFR1 (308 to 731 residues) expressed in baculovirus expression system using Tyr 4 peptide as substrate incubated for 1 hr by FRET-based Z'-Lyte assay
Chain of Fibroblast growth factor receptor 1 (P11362 whole entry, the tested form may be a part): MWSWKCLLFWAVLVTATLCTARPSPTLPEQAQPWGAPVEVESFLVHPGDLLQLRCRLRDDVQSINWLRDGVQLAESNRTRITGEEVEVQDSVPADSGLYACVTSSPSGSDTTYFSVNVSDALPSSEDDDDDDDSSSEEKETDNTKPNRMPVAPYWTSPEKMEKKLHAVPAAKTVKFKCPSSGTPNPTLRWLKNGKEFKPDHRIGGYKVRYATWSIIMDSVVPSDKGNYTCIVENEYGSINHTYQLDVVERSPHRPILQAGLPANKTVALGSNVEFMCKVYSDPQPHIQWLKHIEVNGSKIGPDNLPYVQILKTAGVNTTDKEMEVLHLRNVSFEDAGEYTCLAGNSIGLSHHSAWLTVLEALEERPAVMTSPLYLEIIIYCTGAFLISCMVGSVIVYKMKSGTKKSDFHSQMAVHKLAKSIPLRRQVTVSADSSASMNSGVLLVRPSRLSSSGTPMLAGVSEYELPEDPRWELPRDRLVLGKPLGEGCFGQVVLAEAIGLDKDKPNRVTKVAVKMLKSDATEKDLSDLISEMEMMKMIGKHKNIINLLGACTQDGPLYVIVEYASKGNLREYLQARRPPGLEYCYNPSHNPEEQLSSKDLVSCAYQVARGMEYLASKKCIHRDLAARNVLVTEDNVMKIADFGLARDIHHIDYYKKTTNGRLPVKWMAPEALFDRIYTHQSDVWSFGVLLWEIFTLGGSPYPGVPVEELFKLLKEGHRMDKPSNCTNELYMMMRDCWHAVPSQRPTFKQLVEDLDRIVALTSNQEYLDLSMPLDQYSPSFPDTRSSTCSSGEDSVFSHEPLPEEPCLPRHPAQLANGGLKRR

MDA-MB-453 [6] = assay: Effect on total ERK1/2 levels in human MDA-MB-453 cells at 3 to 300 nM after 4 hrs by Western blot method; assay type: ADME, cell-based; details: mda-mb-453, 4 h, 0.3 µM
Summary of the method: (§1)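 MDA-MB-453 cells (FGFR4 Y367C) were treated with or without compound for 4 h at the indicated concentrations. Cells were then harvested, and total and phosphorylated FGFR4, FRS2, ERK1/2 and Akt were read by Western blot.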

MDA-MB-453 [7] = assay: Effect on total AKT levels in human MDA-MB-453 cells at 3 to 300 nM after 4 hrs by Western blot method; assay type: ADME, cell-based; details: mda-mb-453, 4 h, 0.3 µM; summary of the method: as §1
MDA-MB-453 [8] = assay: Effect on total FRS2 levels in human MDA-MB-453 cells at 3 to 300 nM after 4 hrs by Western blot method; assay type: ADME, cell-based; details: mda-mb-453, 4 h, 0.3 µM; summary of the method: as §1
[9] = target: T1, Fibroblast growth factor receptor 4; assay: Binding affinity to ATP binding site of human FGFR4 after 1 hr by qPCR method
Summary of the method: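 The Kd for FGFR4 was measured in an active-site-dependent competition binding assay against the ATP-binding site.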
Target sequence in this assay (P22455 whole entry, the tested form may be a part): as the sequence (P22455 whole entry, the tested form may be a part) above

[10] = target: Calcium/calmodulin-dependent protein kinase type 1D (Homo sapiens) (UniProt Q8IU85); assay: Inhibition of human CAMK1D at 1 uM after 1 hr by KINOMEscan assay relative to control
Chain of Calcium/calmodulin-dependent protein kinase type 1D (Homo sapiens) (Q8IU85 whole entry, looked up): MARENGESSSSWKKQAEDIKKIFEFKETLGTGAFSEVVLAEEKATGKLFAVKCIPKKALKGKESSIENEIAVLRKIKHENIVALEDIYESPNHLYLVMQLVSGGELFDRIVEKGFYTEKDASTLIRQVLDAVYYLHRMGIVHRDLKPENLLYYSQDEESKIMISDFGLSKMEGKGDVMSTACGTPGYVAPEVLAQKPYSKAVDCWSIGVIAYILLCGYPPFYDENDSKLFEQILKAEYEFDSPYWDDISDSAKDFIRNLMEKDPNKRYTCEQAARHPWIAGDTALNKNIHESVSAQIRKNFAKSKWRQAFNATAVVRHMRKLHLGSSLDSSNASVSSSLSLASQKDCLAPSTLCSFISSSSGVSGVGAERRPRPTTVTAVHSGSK
Summary of the method: (§2)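 Kinome-wide competition binding screen across 468 kinases, with compound at 1.0 µM.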

[11] = target: G protein-coupled receptor kinase 4 (Homo sapiens) (UniProt P32298); assay: Inhibition of human GRK4 at 1 uM after 1 hr by KINOMEscan assay relative to control; summary of the method: as §2
Chain of G protein-coupled receptor kinase 4 (Homo sapiens) (P32298 whole entry, looked up): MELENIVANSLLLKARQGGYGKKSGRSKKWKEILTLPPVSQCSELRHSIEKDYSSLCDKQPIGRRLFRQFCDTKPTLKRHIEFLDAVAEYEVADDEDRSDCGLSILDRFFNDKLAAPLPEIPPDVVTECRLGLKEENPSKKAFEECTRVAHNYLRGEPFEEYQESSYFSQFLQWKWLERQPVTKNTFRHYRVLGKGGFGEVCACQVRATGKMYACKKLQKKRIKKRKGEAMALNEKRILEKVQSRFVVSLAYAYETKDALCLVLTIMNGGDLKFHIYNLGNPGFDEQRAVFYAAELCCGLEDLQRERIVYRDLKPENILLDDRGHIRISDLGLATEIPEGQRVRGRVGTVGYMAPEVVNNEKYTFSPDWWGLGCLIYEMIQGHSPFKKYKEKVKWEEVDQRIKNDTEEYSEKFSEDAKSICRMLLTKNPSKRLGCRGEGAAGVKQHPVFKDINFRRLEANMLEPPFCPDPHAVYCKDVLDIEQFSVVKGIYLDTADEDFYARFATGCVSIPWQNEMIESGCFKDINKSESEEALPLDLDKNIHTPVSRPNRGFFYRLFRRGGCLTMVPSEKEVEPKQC

[12] = target: SRSF protein kinase 3 (Homo sapiens) (UniProt Q9UPE1); assay: Inhibition of human SRSF protein kinase 3 at 1 uM after 1 hr by KINOMEscan assay relative to control; summary of the method: as §2
Chain of SRSF protein kinase 3 (Homo sapiens) (Q9UPE1 whole entry): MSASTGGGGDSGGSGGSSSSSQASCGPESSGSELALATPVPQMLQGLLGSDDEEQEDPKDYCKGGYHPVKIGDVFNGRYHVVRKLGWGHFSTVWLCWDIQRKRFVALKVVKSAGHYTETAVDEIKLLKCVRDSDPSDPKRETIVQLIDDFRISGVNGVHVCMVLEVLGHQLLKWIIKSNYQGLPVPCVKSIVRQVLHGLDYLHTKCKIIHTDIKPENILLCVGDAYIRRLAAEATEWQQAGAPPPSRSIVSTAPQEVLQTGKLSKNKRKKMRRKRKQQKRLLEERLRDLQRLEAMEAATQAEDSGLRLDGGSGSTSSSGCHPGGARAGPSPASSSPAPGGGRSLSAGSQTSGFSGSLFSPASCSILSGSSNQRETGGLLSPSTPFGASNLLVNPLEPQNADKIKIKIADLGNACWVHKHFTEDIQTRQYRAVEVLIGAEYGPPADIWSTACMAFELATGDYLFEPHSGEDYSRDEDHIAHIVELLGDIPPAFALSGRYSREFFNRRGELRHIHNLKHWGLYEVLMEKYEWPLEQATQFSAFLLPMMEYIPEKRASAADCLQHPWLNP

MDA-MB-453 [13] = assay: Induction of apoptosis in human MDA-MB-453 cells after 48 hrs by annexin V/[…] staining-based flow cytometric method; assay type: functional, cell-based
[14] = target: T1, Fibroblast growth factor receptor 4; details: 1 uM

Chain of Fibroblast growth factor receptor 2 (P21802 whole entry, the tested form may be a part): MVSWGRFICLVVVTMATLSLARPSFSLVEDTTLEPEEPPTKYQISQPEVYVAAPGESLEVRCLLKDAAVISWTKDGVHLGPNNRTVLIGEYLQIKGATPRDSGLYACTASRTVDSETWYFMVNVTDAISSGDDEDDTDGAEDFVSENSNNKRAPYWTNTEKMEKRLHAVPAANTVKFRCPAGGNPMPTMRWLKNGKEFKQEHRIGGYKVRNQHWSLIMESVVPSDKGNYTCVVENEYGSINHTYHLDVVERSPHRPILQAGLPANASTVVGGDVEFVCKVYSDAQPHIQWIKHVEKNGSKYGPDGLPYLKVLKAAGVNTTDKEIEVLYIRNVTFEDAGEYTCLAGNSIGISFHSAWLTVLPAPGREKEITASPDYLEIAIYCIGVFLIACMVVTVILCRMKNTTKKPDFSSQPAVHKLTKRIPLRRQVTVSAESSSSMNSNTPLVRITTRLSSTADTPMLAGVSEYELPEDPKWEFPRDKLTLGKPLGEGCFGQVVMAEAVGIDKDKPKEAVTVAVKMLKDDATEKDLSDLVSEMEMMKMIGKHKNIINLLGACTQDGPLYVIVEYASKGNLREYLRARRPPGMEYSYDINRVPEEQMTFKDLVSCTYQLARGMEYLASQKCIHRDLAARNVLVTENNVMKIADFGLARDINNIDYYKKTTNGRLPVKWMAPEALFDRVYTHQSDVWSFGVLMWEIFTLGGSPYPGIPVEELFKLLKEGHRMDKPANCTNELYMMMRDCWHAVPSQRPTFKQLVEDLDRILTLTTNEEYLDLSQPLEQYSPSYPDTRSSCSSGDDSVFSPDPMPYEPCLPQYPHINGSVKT

SMILES | IC50 [1] [µM] | IC50 [2] [µM] | IC50 [5] [µM] | other results
C=CC(=O)Nc1cccc(OC)c1Nc1ncc(OCc2c(Cl)c(OC)cc(OC)c2Cl)cn1 | > 10 | > 10 |  | IC50 (MDA-MB-453 [3]): 0.21 µM; IC50 (MDA-MB-231): 2.14 µM; IC50 (MCF7): 1.18 µM
C=CC(=O)Nc1cc(Cl)cc(Cl)c1Nc1ncc(OCc2c(Cl)c(OC)cc(OC)c2Cl)cn1 | > 10 | > 10 |  | IC50 (MDA-MB-453 [3]): 0.87 µM; IC50 (MDA-MB-231): > 10 µM; IC50 (MCF7): > 10 µM
C=CC(=O)Nc1cccc(Cl)c1Nc1ncc(OC(C)c2c(Cl)c(OC)cc(OC)c2Cl)cn1 (stereo not given) | > 10 | > 10 |  | 
CCC(=O)Nc1cccc(Cl)c1Nc1ncc(OCc2c(Cl)c(OC)cc(OC)c2Cl)cn1 | > 10 | > 10 |  | IC50 [4]: > 10 µM
C=CC(=O)Nc1cccc(Cl)c1Nc1ncc(OCc2c(Cl)cccc2Cl)cn1 | > 10 | > 10 | > 10 | 
C=CC(=O)Nc1cccc(C(F)(F)F)c1Nc1ncc(OCc2c(Cl)c(OC)cc(OC)c2Cl)cn1 | > 10 | > 10 | > 10 | 
C=CC(=O)Nc1c(C)cccc1Nc1ncc(OCc2c(Cl)c(OC)cc(OC)c2Cl)cn1 | > 10 | > 10 |  | IC50 [4]: > 10 µM
C=CC(=O)Nc1ccc(C)cc1Nc1ncc(OCc2c(Cl)c(OC)cc(OC)c2Cl)cn1 | > 10 | > 10 |  | 
C=CC(=O)Nc1cccc(Cl)c1Nc1ncc(OCc2c(Cl)c(OC)cc(OC)c2Cl)cn1 | > 10 | > 10 |  | IC50 (MDA-MB-453 [3]): 0.65 µM; IC50 (MDA-MB-231): > 10 µM; IC50 (MCF7): > 10 µM
C=CC(=O)Nc1cccc(Cl)c1Nc1ncc(OCc2ccccc2Cl)cn1 | > 10 | > 10 | > 10 | 
C=CC(=O)Nc1cc(C(F)(F)F)cc(Cl)c1Nc1ncc(OCc2c(Cl)c(OC)cc(OC)c2Cl)cn1 | > 10 | > 10 | > 10 | 
C=CC(=O)Nc1ccccc1Nc1ncc(OCc2c(Cl)c(OC)cc(OC)c2Cl)cn1 | 0.312 | 1.2 |  | 
C=CC(=O)Nc1cccc(Cl)c1Nc1ncc(OCc2cccc(OC)c2Cl)cn1 | > 10 | > 10 |  | 
C=CC(=O)Nc1cccc(F)c1Nc1ncc(OCc2c(Cl)c(OC)cc(OC)c2Cl)cn1 | 0.397 | 4.3 |  | 
C=CC(=O)Nc1cccc(OC(C)C)c1Nc1ncc(OCc2c(Cl)c(OC)cc(OC)c2Cl)cn1 | > 10 | > 10 | > 10 | 
C=CC(=O)Nc1cc(C)ccc1Nc1ncc(OCc2c(Cl)c(OC)cc(OC)c2Cl)cn1 | > 10 | > 10 |  | 
C=CC(=O)Nc1cccc(OCC)c1Nc1ncc(OCc2c(Cl)c(OC)cc(OC)c2Cl)cn1 | > 10 | > 10 | > 10 | 
C=CC(=O)Nc1cccc(Cl)c1Nc1ncc(OCc2cccc(OC)c2)cn1 | > 10 | > 10 | > 10 | 
C=CC(=O)Nc1cccc(Cl)c1Nc1ncc(OCc2c(Cl)ccc(OC)c2Cl)cn1 | > 10 | > 10 |  | 
C=CC(=O)Nc1cccc(Cl)c1Nc1ncc(OCc2cc(OC)ccc2Cl)cn1 | > 10 | > 10 |  | 
C=CC(=O)Nc1cccc(Cl)c1Nc1ncc(OCc2cc(OC)cc(OC)c2)cn1 | > 10 | > 10 |  | 
C=CC(=O)Nc1cccc(C)c1Nc1ncc(NCc2c(Cl)c(OC)cc(OC)c2Cl)cn1 | > 10 | > 10 |  | 
C=CC(=O)Nc1cccc(C)c1Nc1ncc2cc(-c3c(Cl)c(OC)cc(OC)c3Cl)ccc2n1 |  | 0.244 | 0.24 | IC50 (MDA-MB-453 [3]): 0.32 µM; IC50 (MDA-MB-231): 3.76 µM; IC50 (MCF7): 2.34 µM
C=CC(=O)Nc1cccc(C)c1Nc1ncc(OCc2c(Cl)c(OC)cc(OC)c2Cl)cn1 |  |  |  | IC50 (MDA-MB-453 [3]): 0.22 µM; IC50 (MDA-MB-231): > 10 µM; IC50 (MCF7): > 10 µM
C=CC(=O)Nc1cc(F)cc(Cl)c1Nc1ncc(OCc2c(Cl)c(OC)cc(OC)c2Cl)cn1 | > 10 | > 10 | > 10 | IC50 [4]: 0.0026 µM; Activity (MDA-MB-453 [6]): Non-Toxic; Activity (MDA-MB-453 [7]): Non-Toxic; Activity (MDA-MB-453 [8]): Non-Toxic; Kd [9]: 0.0033 µM; inhibition [10]: 94.7%; inhibition [11]: 92.8%; inhibition [12]: 88%; IC50 (MDA-MB-453 [3]): 0.38 µM; IC50 (MDA-MB-231): > 10 µM; IC50 (MCF7): > 10 µM; Activity (MDA-MB-453 [13]): Dose-dependent effect; inhibition [14]: 99.5%
C=CC(=O)Nc1cccc(CC)c1Nc1ncc(OCc2c(Cl)c(OC)cc(OC)c2Cl)cn1 | > 10 | > 10 |  | 
C=CC(=O)Nc1cccc(Cl)c1Nc1ncc(OCc2cc(OC)cc(OC)c2Cl)cn1 | > 10 | > 10 |  | 
